Measurements: ChEMBL document CHEMBL1140764, “Chromen-based TNF-alpha converting enzyme (TACE) inhibitors: design, synthesis, and biological evaluation” (Bioorg Med Chem, 2008)

Tests used:
[1] = target: 72 kDa type IV collagenase (Homo sapiens, UniProt P08253); experiment: Inhibition of human recombinant MMP2
Procedure, shortened: (§1)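 Recombinant human MMP-2 or MMP-9 catalytic domain with fluorogenic quenched peptide Mca-Pro-Leu-Gly-Leu-Dpa-Ala-Arg-NH2. Cleavage releases Mca. Fluorescence read at excitation 324, emission 420, and the rate of emission change is taken as enzyme activity. IC50 values are means of three experiments.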

[2] = target: Matrix metalloproteinase-9 (Homo sapiens, UniProt P14780); experiment: Inhibition of human recombinant MMP9; procedure, shortened: as §1
RAW264.7 [3] = experiment: Inhibition of NO production in mouse RAW264.7 cells at 10 uM after 24 hrs by ELISA; assay type: functional, cell-based; conditions: in the assay text read “by Griess assay” for “by ELISA”
Procedure, shortened: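 RAW264.7 cells cultured with inhibitors for 24 h. NO2- accumulation in medium taken as NO output: supernatant mixed 1:1 with Griess reagent (1% sulfanilamide, 0.1% naphthylethylenediamine dihydrochloride, 2% phosphoric acid), 10 min at room temperature, absorbance at 540 nm against a NaNO2 standard curve. Single concentration 10 μM. Means of three experiments.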

[4] = target: Disintegrin and metalloproteinase domain-containing protein 17 (Homo sapiens, UniProt P78536); experiment: Inhibition of human TACE
RAW264.7 [5] = experiment: Inhibition of TNFalpha production in mouse RAW264.7 cells after 24 hrs by ELISA; assay type: functional, cell-based; conditions: RAW264.7, 24 h
Procedure, shortened: (§2)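 RAW264.7 cells cultured with inhibitors for 24 h. Secreted TNF-α in culture supernatant quantified by ELISA following the kit instructions. IC50 values are means of three experiments; line 3 is the single-concentration 10 μM result.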

RAW264.7 [6] = experiment: Inhibition of TNFalpha production in mouse RAW264.7 cells at 10 uM after 24 hrs by ELISA; assay type: functional, cell-based; procedure, shortened: as §2

Sequence of 72 kDa type IV collagenase (P08253 whole entry, the tested form may be a part): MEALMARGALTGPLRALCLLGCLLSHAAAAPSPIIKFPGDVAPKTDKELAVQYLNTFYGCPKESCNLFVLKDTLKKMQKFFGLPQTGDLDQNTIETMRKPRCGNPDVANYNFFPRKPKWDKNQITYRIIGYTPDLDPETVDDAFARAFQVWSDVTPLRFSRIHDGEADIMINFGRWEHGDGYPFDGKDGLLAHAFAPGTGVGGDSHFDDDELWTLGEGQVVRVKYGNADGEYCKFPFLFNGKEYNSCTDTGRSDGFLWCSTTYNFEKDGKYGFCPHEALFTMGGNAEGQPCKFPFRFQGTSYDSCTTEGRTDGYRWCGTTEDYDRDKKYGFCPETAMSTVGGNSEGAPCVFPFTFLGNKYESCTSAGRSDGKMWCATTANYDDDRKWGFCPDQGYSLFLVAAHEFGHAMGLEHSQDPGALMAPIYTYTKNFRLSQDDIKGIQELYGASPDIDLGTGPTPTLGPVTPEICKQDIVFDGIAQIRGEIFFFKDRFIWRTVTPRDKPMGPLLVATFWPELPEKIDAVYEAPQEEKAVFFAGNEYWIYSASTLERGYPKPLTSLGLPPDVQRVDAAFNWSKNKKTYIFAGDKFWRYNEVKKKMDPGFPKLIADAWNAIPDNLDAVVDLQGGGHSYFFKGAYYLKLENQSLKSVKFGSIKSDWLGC
Sequence of Matrix metalloproteinase-9 (P14780 whole entry): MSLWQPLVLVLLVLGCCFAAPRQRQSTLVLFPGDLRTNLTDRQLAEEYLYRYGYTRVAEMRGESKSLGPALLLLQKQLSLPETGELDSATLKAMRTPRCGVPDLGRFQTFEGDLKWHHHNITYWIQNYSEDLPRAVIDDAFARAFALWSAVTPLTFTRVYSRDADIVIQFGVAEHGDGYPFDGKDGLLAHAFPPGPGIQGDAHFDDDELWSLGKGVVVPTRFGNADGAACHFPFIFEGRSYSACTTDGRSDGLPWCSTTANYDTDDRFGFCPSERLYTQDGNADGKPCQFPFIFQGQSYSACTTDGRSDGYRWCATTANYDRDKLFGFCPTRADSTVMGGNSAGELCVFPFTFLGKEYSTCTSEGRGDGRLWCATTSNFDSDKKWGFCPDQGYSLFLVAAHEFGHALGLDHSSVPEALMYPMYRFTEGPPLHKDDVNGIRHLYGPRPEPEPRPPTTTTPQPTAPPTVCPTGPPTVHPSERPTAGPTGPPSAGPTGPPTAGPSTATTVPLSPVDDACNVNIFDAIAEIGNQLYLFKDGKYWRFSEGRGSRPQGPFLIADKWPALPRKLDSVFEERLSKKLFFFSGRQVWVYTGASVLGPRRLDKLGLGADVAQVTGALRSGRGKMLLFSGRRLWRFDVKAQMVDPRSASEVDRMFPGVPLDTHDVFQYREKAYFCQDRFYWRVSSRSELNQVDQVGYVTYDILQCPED
Sequence of Disintegrin and metalloproteinase domain-containing protein 17 (P78536 whole entry, the tested form may be a part): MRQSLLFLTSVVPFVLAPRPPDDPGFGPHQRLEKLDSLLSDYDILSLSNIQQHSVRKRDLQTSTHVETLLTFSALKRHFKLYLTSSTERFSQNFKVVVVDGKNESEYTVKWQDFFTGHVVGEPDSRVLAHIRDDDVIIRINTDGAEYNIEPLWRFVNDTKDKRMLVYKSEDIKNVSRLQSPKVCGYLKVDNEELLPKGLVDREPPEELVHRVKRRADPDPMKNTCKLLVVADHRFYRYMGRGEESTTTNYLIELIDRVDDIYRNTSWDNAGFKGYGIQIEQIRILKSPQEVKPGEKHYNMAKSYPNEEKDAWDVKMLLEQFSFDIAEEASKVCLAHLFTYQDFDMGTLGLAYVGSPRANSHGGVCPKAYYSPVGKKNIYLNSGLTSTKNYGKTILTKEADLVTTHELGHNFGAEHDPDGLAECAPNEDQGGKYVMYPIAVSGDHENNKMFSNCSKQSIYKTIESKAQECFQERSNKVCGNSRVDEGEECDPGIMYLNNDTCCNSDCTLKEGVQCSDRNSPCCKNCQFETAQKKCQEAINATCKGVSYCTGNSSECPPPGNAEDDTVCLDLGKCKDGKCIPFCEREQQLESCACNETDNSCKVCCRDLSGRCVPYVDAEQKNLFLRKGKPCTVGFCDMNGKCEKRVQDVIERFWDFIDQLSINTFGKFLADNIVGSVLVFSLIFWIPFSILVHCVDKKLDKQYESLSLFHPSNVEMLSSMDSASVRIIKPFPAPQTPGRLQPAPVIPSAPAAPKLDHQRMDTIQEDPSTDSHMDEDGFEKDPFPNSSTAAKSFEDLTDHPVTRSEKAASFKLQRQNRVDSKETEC

Row | SMILES | IC50 [1] [nM] | IC50 [2] [nM] | IC50 (RAW264.7 [3]) | IC50 [4] [nM] | IC50 (RAW264.7 [5]) [nM] | IC50 (RAW264.7 [6])
1 | O=C(CCc1cc2ccccc2oc1=O)NO | 200 | 1410 | Not Active | 150 | 5640 | 
2 | COc1ccc2oc(=O)c(CC(C)C(=O)NO)cc2c1 (configuration not stated) |  |  | Not Active | 36 | 220 | 
3 | C/C=C/C=C\C=C1\C=C(CCC(=O)NO)C(=O)OC1 | 6 | 23 | Not Active | 28 | 8800 | 
4 | Cc1ccc2oc(=O)c(CC(C)C(=O)NO)cc2c1 (configuration not stated) | 1040 | > 10000 | Not Active | 3 | 320 | 
5 | C=CCC(Cc1cc2cc(C)ccc2oc1=O)C(=O)NO (configuration not stated) |  |  | Not Active | 30 | 520 | 
6 | Cc1ccc2oc(=O)c(CC(Cc3ccccc3)C(=O)NO)cc2c1 (configuration not stated) |  |  | Not Active | 5 | 540 | 
7 | COc1ccc2oc(=O)c(CCC(=O)NO)cc2c1 | 590 | 5660 | Not Active | 110 | 2210 | 

Continued, values first:

Row | IC50 [1] [nM] | IC50 [2] [nM] | IC50 (RAW264.7 [3]) | IC50 [4] [nM] | IC50 (RAW264.7 [5]) [nM] | IC50 (RAW264.7 [6]) | SMILES
8 | 230 | 3050 | Not Active | 60 | 1300 |  | Cc1ccc2oc(=O)c(CCC(=O)NO)cc2c1
9 | 860 | 24500 | Not Active | 840 | 13000 |  | O=C(CCc1cc2cc(Br)ccc2oc1=O)NO
10 | 1470 | 16400 | Not Active | 550 | 25600 |  | O=C(CCc1cc2cc(Cl)ccc2oc1=O)NO
11 |  |  | Not Active | 12400 |  | Not Active | CC(C)(C)c1ccc2oc(=O)c(CCC(=O)NO)cc2c1
